Tests used:
[1] = tested on: Human immunodeficiency virus 1; assay: Antiviral activity against HIV1 LAI with RT F227C and V106A mutation in MT4 cells by EGFP based replication assay; assay type: functional, organism-based; conditions: Human immunodeficiency virus 1, LAI
How it was run: (§1)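 MT4-LTR-EGFP indicator cells (EGFP under HIV-1 LTR, induced via Tat) mixed with HIV-1 LAI or LAI-derived RT mutant and serial 4-fold compound dilutions; incubated 37 °C for 3 days. EGFP expression read by argon laser-scanning microscopy. EC50 = concentration inhibiting 50% of virus-induced EGFP signal, by linear interpolation of signal versus log concentration.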

[2] = tested on: Human immunodeficiency virus 1; assay: Antiviral activity against wild type HIV1 LAI infected in MT4 cells by EGFP based replication assay; assay type: functional, organism-based; conditions: Human immunodeficiency virus 1, LAI
How it was run: (§2)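 MT4-LTR-EGFP indicator cells (EGFP under HIV-1 LTR, induced via Tat) mixed with HIV-1 LAI or LAI-derived RT mutant and serial 4-fold compound dilutions; incubated 37 °C for 3 days. EGFP expression read by argon laser-scanning microscopy.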

[3] = Cytotoxicity against human MT4 cells after 3 days by EGFP based replication assay; assay type: cell-based
How it was run: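 Uninfected MT4-CMV-EGFP cells, which express EGFP constitutively, were exposed to serial 4-fold compound dilutions at 37 °C for 3 days. EGFP was read by argon laser-scanning microscopy. CC50 was obtained by linear interpolation of EGFP signal against log concentration.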

[4] = Selectivity index, ratio of CC50 for human MT4 cells to EC50 for HIV1 LAI; assay type: functional
[5] = tested on: Human immunodeficiency virus 1; assay: Antiviral activity against HIV1 LAI with RT K103N and Y181C mutation in MT4 cells by EGFP based replication assay; assay type: functional, organism-based; conditions: Human immunodeficiency virus 1, LAI; how it was run: as §1
[6] = tested on: Human immunodeficiency virus 1; assay: Antiviral activity against HIV1 LAI with RT L100I mutation in MT4 cells by EGFP based replication assay; assay type: functional, organism-based; conditions: Human immunodeficiency virus 1, LAI; how it was run: as §2
[7] = tested on: Human immunodeficiency virus 1; assay: Antiviral activity against HIV1 LAI with RT Y188L mutation in MT4 cells by EGFP based replication assay; assay type: functional, organism-based; conditions: Human immunodeficiency virus 1, LAI; how it was run: as §1
[8] = tested on: Human immunodeficiency virus 1; assay: Antiviral activity against HIV1 LAI with RT K103N mutation in MT4 cells by EGFP based replication assay; assay type: functional, organism-based; conditions: Human immunodeficiency virus 1, LAI; how it was run: as §1
[9] = tested on: Human immunodeficiency virus 1; assay: Antiviral activity against HIV1 LAI with RT Y181C mutation in MT4 cells by EGFP based replication assay; assay type: functional, organism-based; conditions: Human immunodeficiency virus 1, LAI; how it was run: as §1
[10] = tested on: Human immunodeficiency virus 1; assay: Antiviral activity against HIV1 LAI with RT F227C mutation in MT4 cells by EGFP based replication assay; assay type: functional, organism-based; conditions: Human immunodeficiency virus 1, LAI; how it was run: as §1
[11] = tested on: Human immunodeficiency virus 1; assay: Antiviral activity against HIV1 LAI with RT L100I and K103N mutation in MT4 cells by EGFP based replication assay; assay type: functional, organism-based; conditions: Human immunodeficiency virus 1, LAI; how it was run: as §1
[12] = Metabolic stability in rat liver microsomes after 15 mins; assay type: ADME, Microsome; conditions: read-out: Stability
How it was run: (§3)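 Liver microsomes were the 100,000×g pellet of S9 from tissue homogenized in 0.1 M phosphate, pH 7.4. Incubations contained 1 mg/mL protein in 0.1 M phosphate pH 7.4 with an NADPH-generating system, plus a heat-inactivated control. After 5 min preincubation at 37 °C, NADP started the reaction, which ran 15 min and was stopped with DMSO or acetonitrile. Duplicates, LC-MS; fraction remaining relative to T=0.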

[13] = Metabolic stability in dog liver microsomes after 15 mins; assay type: ADME, Canis lupus familiaris, Microsome; conditions: read-out: Stability; how it was run: as §3
[14] = Metabolic stability in human liver microsomes after 15 mins; assay type: ADME, Microsome; conditions: read-out: Stability; how it was run: as §3
[15] = Cmax in Wistar rat at 10 mg/kg, po; assay type: ADME, organism-based; design: dose 10 mg/kg, route oral; conditions: in vivo
[16] = AUC in Wistar rat at 10 mg/kg, po; assay type: ADME, organism-based; design: dose 10 mg/kg, route oral; conditions: plasma
[17] = Half life in Wistar rat at 10 mg/kg, po after 6 hrs; assay type: ADME, organism-based; design: dose 10 mg/kg, route oral; conditions: in vivo
[18] = Cmax in Beagle dog at 10 mg/kg, po; assay type: ADME, organism-based, Canis lupus familiaris; design: dose 10 mg/kg, route oral; conditions: in vivo
[19] = AUC in Beagle dog at 10 mg/kg, po; assay type: ADME, organism-based, Canis lupus familiaris; design: dose 10 mg/kg, route oral; conditions: plasma
[20] = Half life in Beagle dog at 10 mg/kg, po after 23 hrs; assay type: ADME, organism-based, Canis lupus familiaris; design: dose 10 mg/kg, route oral; conditions: in vivo

Row | Compound | EC50 [1] [nM] | EC50 [2] [nM] | CC50 at 72 h [3] [nM] | Ratio CC50/EC50 [4] | EC50 [5] [nM] | EC50 [6] [nM] | EC50 [7] [nM] | EC50 [8] [nM] | EC50 [9] [nM] | EC50 [10] [nM] | EC50 [11] [nM] | remaining at 0.25 h [12] [%] | remaining at 0.25 h [13] [%] | remaining at 0.25 h [14] [%] | Cmax [15] [ng/mL] | AUC [16] [ng·h/mL] | half-life [17] [h] | Cmax [18] [ng/mL] | AUC [19] [ng·h/mL] | half-life [20] [h]
1 | Cc1cc(/C=C/C#N)cc(C)c1Oc1ccnc(Nc2ccc(C#N)cc2)n1 | 0.6 | 0.9 | > 25000 | 28302 | 4.3 | 0.6 | 1.6 | 0.2 | 3.2 | 0.7 | 3.7 |  |  |  |  |  |  |  |  | 
2 | Cc1cc(/C=C\C#N)cc(C)c1Sc1ccnc(Nc2ccc(C#N)cc2)n1 | 1.1 | 3.7 | > 25000 | >6821 | 18.6 | 2.6 | 2.8 | 0.7 | 5.8 | 1.4 | 79.2 |  |  |  |  |  |  |  |  | 
3 | Cc1cc(/C=C/C#N)ccc1Nc1ccnc(Nc2ccc(C#N)cc2)n1 | 1.2 | 0.9 | > 25000 | >29372 | 89.6 | 9.2 | 43.6 | 0.6 | 13.4 | 1.2 | 479 |  |  |  |  |  |  |  |  | 
4 | Cc1cc(/C=C/C#N)ccc1N(C)c1ccnc(Nc2ccc(C#N)cc2)n1 | 1.5 | 1 | 11600 | 11351 | 160 | 2.5 | 16.8 | 0.7 | 12 | 1 | 104 |  |  |  |  |  |  |  |  | 
5 | CCc1cc(/C=C/C#N)cc(C)c1Nc1ccnc(Nc2ccc(C#N)cc2)n1 | 0.9 | 3 | 2550 | 841 | 5.3 | 0.9 | 2.6 | 0.5 | 4 | 1.1 | 8.2 |  |  |  |  |  |  |  |  | 
6 | Cc1cc(/C=C/C#N)cc(C(C)C)c1Nc1ccnc(Nc2ccc(C#N)cc2)n1 | 3.2 | 4 | 11800 | 2947 | 10.6 | 3.1 | 3.8 | 1.3 | 11.1 | 3.9 | 38.3 |  |  |  |  |  |  |  |  | 
7 | COc1cc(/C=C/C#N)cc(C)c1Nc1ccnc(Nc2ccc(C#N)cc2)n1 | 0.3 | 0.7 | 633 | 846 | 4.3 | 0.5 | 0.9 | < 0.1 | 1.9 | 0.3 | 21.1 |  |  |  |  |  |  |  |  | 
8 | Cc1cc(/C=C/C#N)cc(Cl)c1Nc1ccnc(Nc2ccc(C#N)cc2)n1 | 0.5 | 0.8 | 2610 | 3316 | 4.1 | 0.4 | 2.3 | 0.1 | 2.3 | 0.5 | 6.6 | 72 | 60 | 39 | 182 | 910 | 3.54 | 1040 | 17600 | 14.5
9 | COc1cc(/C=C/C#N)cc(Cl)c1Nc1ccnc(Nc2ccc(C#N)cc2)n1 | 0.3 | 0.1 | 398 | 3981 | 2 | 0.2 | 2.5 | 0.3 | 1 | 0.8 | 15.8 | 53 | 58 | 26 | 199 | 410 | 3.83 | 2180 | 44500 | 14.5
10 | N#C/C=C/c1ccc(Nc2ccnc(Nc3ccc(C#N)cc3)n2)cc1 | 76.1 | 33.9 | > 25000 | >737 | 3950 | 585 | 303 | 57.7 | 1520 | 98.4 | 6440 |  |  |  |  |  |  |  |  | 
11 | O=C1Nc2ccc(Cl)cc2C(C#CC2CC2)(C(F)(F)F)O1 (single isomer, unassigned) [EFAVIRENZ] | 4.1 |  | 32300 |  | 55 | 31 | 55 | 46.4 | 3.9 | 46.9 | 1460 |  |  |  |  |  |  |  |  | 
12 | CC(C)Nc1cccnc1N1CCN(C(=O)c2cc3cc(NS(C)(=O)=O)ccc3[nH]2)CC1 [DELAVIRDINE] | 721 | 122 | 67200 | >550 | 38400 | 9530 | 1020 | 10200 | 9040 | 4560 | 20600 |  |  |  |  |  |  |  |  | 
13 | Cc1ccnc2c1NC(=O)c1cccnc1N2C1CC1 [NEVIRAPINE] | 2700 | 33.3 | 31600 |  | 14500 |  | 5910 | 1980 | 7080 | 827 | 3530 |  |  |  |  |  |  |  |  | 
14 | Cc1cc(/C=C/C#N)cc(C)c1Nc1ccnc(Nc2ccc(C#N)cc2)n1 [RILPIVIRINE] | 0.5 |  | 2000 |  | 3.2 | 0.5 | 1.2 | […] | […] | 0.5 | 7.5 | 73 | 65 | 26 | 1940 | 9650 | […] | 1050 | […] | 23

Reference: ChEMBL document CHEMBL1146363, “Synthesis of novel diarylpyrimidine analogues of TMC278 and their antiviral activity against HIV-1 wild-type and mutant strains” (Eur J Med Chem, 2007)
